An excerpt weighted towards active compounds, which were near 2.9% of everything screened.
5HT1a ag = human 5-HT1a receptor agonists, primary screen, cell-based, CHO, Ga15 NFAT-bla reporter. 65,000 tested, 0.56% active. CHO 5-HT1a Ga15 NFAT-bla reporter, FRET ratio; 0% basal, 100% maximal reference agonist. 5-hydroxytryptamine receptor 1A (Homo sapiens), P08908. activation, % at 10 µM. AID 567, 2006;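 active = activation above the screen-wide mean activation plus 3 SD, cut at about 19% in these data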;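 also: 0% = DMSO wells and 100% = 5-CT at EC100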
S1P3 ag = human S1P3 receptor agonists, primary screen, cell-based, primary and confirmation, NFAT-BLA reporter | activation, % at 4.5 µM | S1P3 NFAT-BLA reporter cells, agonism, FRET ratio; relative to 1 µM S1P, basal subtracted | AID 373, 2006 | 60,000 tested, 0.1% active;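 active = activation above the screen-wide mean plus 3 SD, cut at about 4.5% in these data, passing the limit was not always enough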
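Assay system: CHO cells stably expressing human S1P3, Gα16 and NFAT-β-lactamase reporter. Timing: overnight plating, 4 h compound 37 °C, 2 h substrate RT. Signal: β-lactamase FRET emission ratio 460/535 nm. Measure: percent activation versus median 1 µM S1P response, basal-subtracted, per plate. Repeats: primary screen single test, confirmation screen in triplicate.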
HTR1E antagonist = 5-HT1E receptor antagonists, primary screen, cell-based, HTS; 5-hydroxytryptamine receptor 1E (Homo sapiens), P28566; CHO 5-HT1E Ga15 NFAT-bla reporter, FRET, antagonist; inhibition, % at 6 µM; 65,000 tested, 0.99% active;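 active = inhibition above a set limit, the mean inhibition across every tested compound plus 3 SD, cut at about 29% in these data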;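 also: signal is the 460 over 535 nm emission ratio of beta-lactamase substrate; 0% = agonist plus DMSO wells and 100% = wells without agonist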
Target sequence (P28566 whole entry, looked up): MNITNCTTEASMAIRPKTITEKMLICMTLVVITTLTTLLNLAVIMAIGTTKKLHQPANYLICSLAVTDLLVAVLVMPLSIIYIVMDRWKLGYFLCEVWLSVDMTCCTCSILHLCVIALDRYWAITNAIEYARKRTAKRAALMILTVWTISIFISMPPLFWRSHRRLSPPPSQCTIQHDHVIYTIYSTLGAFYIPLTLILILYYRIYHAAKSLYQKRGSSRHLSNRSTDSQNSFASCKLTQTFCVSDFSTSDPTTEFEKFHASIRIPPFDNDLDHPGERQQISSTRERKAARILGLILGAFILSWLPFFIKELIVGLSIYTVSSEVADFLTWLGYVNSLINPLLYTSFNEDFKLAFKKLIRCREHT
HTR1E agonist = 5-HT1E receptor agonists, primary screen, cell-based, HTS | 65,000 tested, 0.69% active | activation, % at 6 µM | 5-hydroxytryptamine receptor 1E (Homo sapiens), P28566 | CHO 5-HT1E Ga15 NFAT-bla reporter, FRET; 0% DMSO wells, 100% control agonist wells;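 active = activation above a set limit, the screen-wide mean activation plus 3 SD, cut at about 8.5% in these data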;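 also: 100% = positive control agonist at 1 µM giving full maximal response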
5-HT1A blocker = human 5-HT1a receptor antagonists, primary screen, cell-based, CHO, Ga15 NFAT-bla reporter; CHO 5-HT1a Ga15 NFAT-bla reporter, antagonist mode; 62,000 tested, 0.68% active; 5-hydroxytryptamine receptor 1A (Homo sapiens), P08908; inhibition, % at 10 µM;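 active = inhibition above the mean of all tested compounds plus 3 SD, cut at about 43% in these data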;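 also: receptor stimulated by 5-CT agonist at 100 nM near EC80; beta-lactamase reporter measured by ratiometric fluorescence of a cleavable substrate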
S1P1 ag-PAM = S1P1 agonists and agonism potentiators, primary screen, cell-based, primary and confirmation screens, CRE-bla reporter | activation, % at 9.5 µM | S1P1 CRE-bla cells, forskolin, beta-lactamase FRET, potentiator mode; S1P1 agonist co-added at EC20, 2 nM; 100% = saturating reference agonist, 0% = basal | Sphingosine 1-phosphate receptor 1 (Homo sapiens), P21453 | 56,000 tested, 0.57% active;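 active = activation above a cutoff set at the mean activation of all tested compounds plus 3 SD, cut at about 54% in these data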;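 also: forskolin at 4 µM as EC80 and the EC20 agonist is SEW2871; 100% = SEW2871 at its EC100 plus forskolin at EC80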
* hit, by the source's call; nt = no result shown.

SMILES	5HT1a ag	S1P3 ag	HTR1E antagonist	HTR1E agonist	5-HT1A blocker	S1P1 ag-PAM
Cc1ccc(-c2csc3ncnc(-n4nc(C)cc4N)c23)cc1	-1	0	-8	8.7*	-4	-3
O=C(Nc1ccc(O)cc1)c1cc2n(n1)C(C(F)(F)F)CC(c1ccco1)N2 (stereo unspecified)	-1	0	1	0	3	100*
CCCc1ccc(OCc2nc(-c3ccc(NC(=O)c4ccco4)cc3)no2)cc1	-1	-2	0	1	6	94*
Cc1c(C#N)c(SCC(N)=O)nc2c1CCCC2	-4	-1	-2	0	-16	-16
Cc1cc(C)c(C)c(OCC(=O)NCc2nc(-c3ccccc3)no2)c1	-1	1	-14	0	-19	-4
Cc1cc(NC(=O)CN2C(=O)C3CC=CCC3C2=O)no1 (stereo unspecified)	0	0	20	0	3	4
COCCn1cc(C(=O)c2ccccc2OCC(=O)Nc2cc(C)on2)cc(C#N)c1=O	1	nt	5	0	8	nt
CCOC(=O)c1c(-c2ccc(C)o2)csc1N	-5	-1	-12	0	10	-9
CC1(C)CC(=O)C(C=Nc2ccc3cn[nH]c3c2)=C(O)C1	-3	-2	40*	0	36	13
Cc1cccc2cc3c(NC(=O)c4ccccn4)nn(C)c3nc12	16	5.3*	-2	3	9	-26
CC1(C)Cc2cccc(OCC(=O)N3CCN(S(=O)(=O)c4ccccc4)CC3)c2O1	0	1	-3	0	1	-8
CSc1nc(N2CCOCC2)c2c3c(sc2n1)CCCC3	5	-1	32*	1	-14	-40
COc1ccccc1NC(=O)N1CCc2[nH]c3ccc(F)cc3c2C1	1	1	29*	-2	29	13
CCN1C(=O)c2ccccc2S(=O)c2ccc(C(=O)N3CCCC3)cc21 (stereo unspecified)	-1	0	12	-1	4	-19
CC(C)c1nc2oc3c(NCc4cccnc4)ncnc3c2c2c1CCC2	1	0	30*	-1	-11	-27
CC(C)c1cc(CN2CCN(CCC#N)CC2)cc(C(C)C)c1O	-2	-1	-2	1	-4	-5
CCn1c(SCC(=O)Nc2cc3oc4ccccc4c3cc2OC)nnc1-c1cccs1	25*	-1	5	-1	4	nt
N=c1c(C(=O)NCc2ccc(F)cc2)cc2c(=O)n3ccccc3nc2n1CCCN1CCOCC1	31*	6	-5	4	-9	-85
c1ccc(Cn2c(-c3ccco3)nc3nc4ccccc4nc32)cc1	5	2	1	3	-18	-2
COC(=O)Cn1c(CCS(=O)(=O)c2ccc(C)cc2)nc2ccccc21	0	0	-14	-1	4	12
COc1ccc(OC)c(C(=O)c2ccc(C(=O)N3CCCCC3)cc2)c1	25*	-3	8	0	0	-19
COC(=O)c1cc2oc(C)cc2n1CC(=O)N(C)c1ccccc1	-1	-1	-5	11*	-6	0
CCOC(=O)c1cc2c(=O)n3ccccc3nc2n(CCCOC)c1=NC(C)=O	23*	nt	1	7	-45	nt
CCOC(=O)N1CCC(n2c(SCC(=O)NCCC3=CCCCC3)nc3ccccc3c2=O)CC1	0	nt	19	-1	60*	nt
CCOc1ccc(-c2noc(-c3ccncc3)n2)cc1OCC	0	17*	-10	0	-4	109*
SMILES	5HT1a ag	S1P3 ag	HTR1E antagonist	HTR1E agonist	5-HT1A blocker	S1P1 ag-PAM
O=C(O)COc1ccc2c(c1)OCCO2	-2	-2	5	0	1	5
CCCCNC1C(CC)C(CCC)C(C#N)(C#N)C1(C#N)C#N (stereo unspecified)	-6	-1	37*	-2	63*	35
CN(C)c1ccc(-c2nn3c(-c4ccc(Cl)cc4Cl)nnc3s2)cc1	0	0	37*	-1	17	7
CCOC(=O)c1ccc(NS(=O)(=O)c2cc(C)ccc2OC)cc1	2	-1	-2	1	-1	14
COc1cccc(C2=Nn3c(nnc3-c3ccccc3O)SC2)c1	0	-1	13	-1	6	6
O=C(Cc1cccs1)Nc1cccnc1	-4	0	2	0	7	3
c1ccc2c(c1)CCN(c1ncnc3nc[nH]c13)C2	-1	0	-7	1	2	-5
CCOc1ccc(C(=O)Nc2c(C(N)=O)oc3ccccc23)cc1	-5	0	12	0	-4	54*
Cc1cc(NCCN2CCOCC2)n2nc(C)c(-c3ccc(Cl)cc3)c2n1	3	-1	32*	1	-2	-10
Cc1ccc(CSC2=NCCN2C(=O)C2CC2)cc1	0	1	-9	0	-5	0
CCCCCCC(=O)N(O)C1CC(=O)N(Cc2ccccc2)C1=O (stereo unspecified)	-7	-2	30*	-1	30	28
COc1cccc(OC)c1OCC(C)CNCC1CCCO1 (stereo unspecified)	2	-4	-3	0	nt	-2
Cc1cnc(C(=O)NCCc2ccc(S(=O)(=O)NC(=O)NC3CCCCC3)cc2)cn1	-2	-3	-5	-1	nt	-14
CCOc1ccc(NC(=O)c2cccc3c2C(=O)N(Cc2cccnc2)C3)cc1	-1	0	21	0	4	10
CCCC(=O)NC(C)c1nc2ccccc2n1C(C)C (stereo unspecified)	-4	0	4	-1	2	2
CC(=O)N=c1sc(C(C)(C)C)c(C)n1C	-1	0	6	1	-6	-2
COc1cc(Cn2c(-c3nonc3N)nc3ccccc32)ccc1C	-5	-2	52*	-1	64*	31
COc1ccccc1-c1cc(C(=O)Nc2ccccc2SC)no1	-3	0	0	0	-1	94*
Clc1ccc2nc(CN3CCCc4ccccc43)cn2c1	-2	0	9	-1	4	14
CCCSc1nnc(NC(=O)Nc2ccc(F)cc2)s1	-1	-3	32*	0	nt	27

Source: PubChem (The Scripps Research Institute Molecular Screening Center)
